Test results: publication PMC6714607 (ACS Omega, 2019)

Tests used:
Assay type in all cases: cell-based
U87MG cells = experiment: FACS analysis of FITC-labeled PNA conjugate uptake; conditions: 0.5 μM, 2 h
Method in brief: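 U87MG cells were seeded at 2.0×10^5 per well and left to adhere overnight. They were given 0.5 μM FITC-labelled conjugate in DMEM with 10% FCS for 2 h at 37 °C, either alone, with 10 mM NaN3 plus 10 mM 2-deoxy-D-glucose, or held at 4 °C. Cells were PBS-washed, trypsinised, pelleted, resuspended in cold PBS and filtered. Flow cytometry used 488 nm excitation, gated on untreated cells, and gave the % FITC-positive cells. Each condition was run in two repeats.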

U87MG glioblastoma cells [1] = experiment: Confocal colocalization with Lyso-Tracker Red and Hoechst; conditions: 0.5 μM, 3 h, 37 °C, Lyso-Tracker Red and Hoechst staining
Method in brief: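 U87MG cells were plated 12 h beforehand on glass chamber slides and grown to 70–80% confluence. They were given 0.5 μM FITC-labelled conjugate in fresh complete medium for 3 h at 37 °C under 5% CO2, then washed twice with PBS. Staining was 50 nM LysoTracker Red for 20–30 min at 37 °C, PBS washes, then 0.01 mM Hoechst for 15 min. Cells were fixed in 4% formaldehyde and imaged by confocal laser scanning microscopy.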

[2] = test system: THESCs uterus (immortalized fibroblast) cells; experiment: XTT cell viability assay, THESCs uterus; conditions: 1 μM, 72 h, 37 °C, triplicates in 96-well plates
Method in brief: (§1)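 Cells were grown in DMEM with 10% FCS and penicillin/streptomycin, then seeded at 3×10^3 per well in 96-well plates. After 24 h attachment, the medium was replaced and conjugate or its scrambled-sequence control was added. Plates were incubated 72 h at 37 °C in humidified 5% CO2, and proliferation was read by XTT assay per the kit instructions.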

[3] = test system: normal uterus human fibroblast cells produced from a patient (Nf08 uterus); experiment: XTT cell viability assay, Nf08 uterus; conditions: 1 μM, 72 h, 37 °C, triplicates in 96-well plates, Figure S9
Method in brief: as §1

miR-155 = miR-155 expression by quantitative RT-PCR after PNA conjugate treatment; conditions: U87MG cells, 0.5 μM PNA conjugate, 24 h, 37 °C, qRT-PCR in triplicates
Method in brief: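 U87MG cells were treated with 0.5 μM conjugate or its scrambled-sequence control for 24 h at 37 °C. Total microRNA was isolated, and cDNA was synthesised from 1 μg RNA. miR-155 was quantified by SYBR Green real-time PCR with miR-155-specific primers, in triplicate.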

U87MG glioblastoma cells [4] = experiment: Colony formation; conditions: 1.0 μM for 24 h, colonies counted after 2 weeks, triplicates
Method in brief: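 U87MG cells in DMEM with 10% FCS were treated for 24 h with 1.0 μM conjugate or its scrambled-sequence control. Cells were then seeded at 1000 and 500 per well in triplicate six-well plates. After 14 days, colonies were fixed with 2.5% glutaraldehyde for 10 min, stained with 1% methylene blue and counted. Colony numbers were taken from the triplicate plates.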

U87MG glioblastoma cells [5] = experiment: XTT cell viability assay, U87MG; conditions: 1 μM, 72 h, 37 °C, triplicates in 96-well plates
Method in brief: as §1

**Q.** With “FITC-Ahx-5′-ACCCCTATCACAATTAGCATTAA-3′-C9 (head to tail) [C9–PNA–FITC]” as the substance, how does the “cellular uptake at 4 °C (ATP depletion) by FACS” value (U87MG cells; 4 °C, versus control at 37 °C, two repeats) read?
**A.** clear decrease in cellular uptake

**Q.** What about the “cellular uptake with 10 mM NaN3/10 mM 2-deoxy-D-glucose by FACS” value (U87MG cells; 37 °C, versus control without inhibitors, two repeats) of the same substance?
**A.** clear decrease in cellular uptake

**Q.** What about the “cellular localization of FITC-labeled PNA” value (U87MG glioblastoma cells [1]) of the same substance?
**A.** predominantly found in lysosomes and, to a lesser extent, in nuclei

**Q.** What about the “cellular uptake by confocal microscopy of stained, fixed cells” value (U87MG glioblastoma cells [1]) of the same substance?
**A.** strong punctate green signals

**Q.** With “5′-ACCCAATCGTCAGATTCCATATA-3′-C9 (head to tail) [C9–PNA-Scr]” as the substance, how does the “effect on viability of THESCs uterus cells” value [2] read?
**A.** negligible effects

**Q.** What about the “effect on viability of Nf08 uterus normal human fibroblast cells” value [3] of the same substance?
**A.** negligible effects

**Q.** “5′-ACCCCTATCACAATTAGCATTAA-3′-C9 (head to tail) [C9–PNA]” was tested. Which “decrease in miR-155 in comparison to the scrambled control” value (miR-155) did it give?
**A.** over 80%

**Q.** What about the “effect on viability of THESCs uterus cells” value [2] of the same substance?
**A.** negligible effects

**Q.** And the colony formation (U87MG glioblastoma cells [4])?
**A.** substantial decrease in colony formation

**Q.** What about the “effect on viability of Nf08 uterus normal human fibroblast cells” value [3] of the same substance?
**A.** negligible effects

**Q.** And the “reduction in cell viability in comparison to the C9–PNA-Scr control” value (U87MG glioblastoma cells [5])?
**A.** > 80%

**Q.** What does the source list for “FITC-Ahx-5′-ACCCCTATCACAATTAGCATTAA-3′-dK4 [dK4–PNA–FITC]”?
**A.** cellular uptake, change in FITC fluorescence by FACS (U87MG cells; 37 °C, complete medium, flow cytometry 488 nm): almost no change in fluorescence; cellular uptake by confocal microscopy of stained, fixed cells (U87MG glioblastoma cells [1]): negligible uptake
